Calls of active or inactive are those of the source.

From ChEMBL document CHEMBL1148756, “Discovery of 3,3'-(2,4-diaminopteridine-6,7-diyl)diphenol as an isozyme-selective inhibitor of PI3K for the treatment of ischemia reperfusion injury associated with myocardial infarction” (J Med Chem, 2007) come the findings set out here.

In data set [1] the target is Phosphatidylinositol 4,5-bisphosphate 3-kinase catalytic subunit gamma isoform (Homo sapiens, UniProt P48736). Kind of data set: Inhibition of recombinant PI3Kgamma. The method in brief: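 Luminescence kinase assay with recombinant PI3K p120 gamma (250-500 ng/well), ambient temperature, in 20 mM Tris pH 7.4, 4 mM MgCl2, 10 mM NaCl, 50 µM PIP2 substrate. Compound added in DMSO at 100 to 0.001 µM final. ATP added from a 3 µM stock. Stopped after 90 min with Kinase-Glo and read by luminescence. IC50 from nonlinear curve fit.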

A short description of data set [2]: Volume of distribution at steady state in Sprague-Dawley rat at 0.5 mg/kg, iv. It is filed as ADME, organism-based. Also on record: dose 0.5 mg/kg, route intravenous. Conditions: in vivo, read-out: Vdss. The method in brief:
(§1)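 Male Sprague-Dawley rats (200-250 g, N = 5 per dose) were given a single iv tail bolus of 0.5 or 5 mg/kg in aqueous 9.5% Captisol. Jugular-catheter blood was drawn at 5, 15, 30 min and 1, 2, 4, 6, 8, 24 h. Plasma was acetonitrile-extracted and quantified by LC/MS/MS (calibration 1-10 000 ng/mL). Parameters were derived noncompartmentally, with CL = dose/AUC(0-inf) and Vdss = CL × MRT.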

The nature of data set [3]: Half life in Sprague-Dawley rat at 5.0 mg/kg, iv. It is filed as ADME, organism-based. Also on record: dose 5 mg/kg, route intravenous. Particulars: in vivo. The method in brief: as §1
Data set [4] can be described thus: Half life in Sprague-Dawley rat at 0.5 mg/kg, iv. It is filed as ADME, organism-based. Also on record: dose 0.5 mg/kg, route intravenous. Particulars: in vivo. The method in brief:
as §1

Data set [5] in a line: Cmax in Sprague-Dawley rat at 5.0 mg/kg, iv. Particulars: in vivo. It is filed as ADME, organism-based. Also on record: dose 5 mg/kg, route intravenous. The method in brief:
as §1

Data set [6] concerns the target RAC-alpha serine/threonine-protein kinase (Homo sapiens) (UniProt P31749). Kind of data set: Inhibition of FGF-induced AKT phosphorylation in HUVEC cells by Western blot at 10 uM. It is filed as cell-based. The method in brief:
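Serum-starved HUVECs were pretreated for 15 min with compound (0.125-10 µM) or vehicle, then stimulated for 5 min with 20 ng/mL recombinant bFGF. Cells were lysed in RIPA, protein was normalized by BCA, and lysates were run on SDS-PAGE. Blots were probed for phospho-Akt, stripped, and reprobed for total Akt.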
(In western blotting, separated proteins are transferred to a membrane and probed.)

The nature of data set [7]: Clearance in Sprague-Dawley rat at 5.0 mg/kg, iv. The class given is ADME, organism-based. More on the design: dose 5 mg/kg, route intravenous. Particulars: in vivo. The method in brief:
as §1

Data set [8] has as its target Ribosomal protein S6 kinase beta-1 (Homo sapiens) (UniProt P23443). Kind of data set: Inhibition of VEGF-induced phosphorylation of p70S6 at 10 uM. The method in brief: (§2)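 HUVECs (passage 2-4) were serum-starved for 4 h in EBM-2, then exposed for 10 min to 20 ng/mL recombinant human VEGF with or without 10 µM compound in DMSO. Cells were PBS-rinsed and lysed in RIPA, and lysates were normalized by BCA. Samples were screened externally by Western-blot-based antibody panels covering 73 phosphorylated kinases.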

Data set [9] in a line: AUC (0 to infinity) in Sprague-Dawley rat at 5.0 mg/kg, iv. The class given is ADME, organism-based. Also on record: time infinity, dose 5 mg/kg, route intravenous. Conditions: plasma. The method in brief: (§3)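 Male Sprague-Dawley rats (200-250 g, N = 5 per dose) given a single iv tail bolus in aqueous 9.5% Captisol. Serial plasma was taken via jugular catheter from 5 min to 24 h. Samples were acetonitrile-extracted with internal standard and quantified by LC/MS/MS (calibration 1-10 000 ng/mL). AUC(0-inf) came from noncompartmental analysis.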

A short description of data set [10]: AUC (0 to infinity) in Sprague-Dawley rat at 0.5 mg/kg, iv. The class given is ADME, organism-based. Also on record: time infinity, dose 0.5 mg/kg, route intravenous. Conditions: plasma. The method in brief: as §3
Data set [11] in a line: Plasma concentration in Sprague-Dawley rat at 5.0 mg/kg, iv. The class given is ADME, organism-based. Also on record: dose 5 mg/kg, route intravenous. The method in brief: as §1
A short description of data set [12]: Volume of distribution at steady state in Sprague-Dawley rat at 5.0 mg/kg, iv. It is filed as ADME, organism-based. Also on record: dose 5 mg/kg, route intravenous. Particulars: in vivo, read-out: Vdss. The method in brief: as §1
The target in data set [13] is Serine/threonine-protein kinase mTOR (Homo sapiens) (UniProt P42345). As to the kind of experiment: Inhibition of VEGF-induced phosphorylation of mTOR at 10 uM. The method in brief: as §2
A further data set has as its system HUVEC. As to the kind of experiment: Inhibition of VEGF-induced VE-cadherin phosphorylation in HUVEC cells by Western blot at 10 uM. The class given is cell-based. Particulars: Homo sapiens. The method in brief: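 Serum-starved HUVECs were pretreated for 15 min with compound (0.125-10 µM) or vehicle, then given 20 ng/mL recombinant VEGF for 5 min. RIPA lysates were loaded at equal protein (BCA, with β-actin as loading control) on SDS-PAGE. Blots were probed for phospho-VE-cadherin, stripped, and reprobed for total VE-cadherin.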

The nature of data set [14]: Clearance in Sprague-Dawley rat at 0.5 mg/kg, iv. The class given is ADME, organism-based. More on the design: dose 0.5 mg/kg, route intravenous. Particulars: in vivo. The method in brief: as §1
Data set [15] in a line: Cmax in Sprague-Dawley rat at 0.5 mg/kg, iv. Also on record: dose 0.5 mg/kg, route intravenous. Particulars: in vivo. It is filed as ADME, organism-based. The method in brief:
as §1

Data set [16] in a line: Plasma concentration in Sprague-Dawley rat at 0.5 mg/kg, iv. The class given is ADME, organism-based. Also on record: dose 0.5 mg/kg, route intravenous. The method in brief: as §1

RAC-alpha serine/threonine-protein kinase (Homo sapiens), sequence (P31749 whole entry): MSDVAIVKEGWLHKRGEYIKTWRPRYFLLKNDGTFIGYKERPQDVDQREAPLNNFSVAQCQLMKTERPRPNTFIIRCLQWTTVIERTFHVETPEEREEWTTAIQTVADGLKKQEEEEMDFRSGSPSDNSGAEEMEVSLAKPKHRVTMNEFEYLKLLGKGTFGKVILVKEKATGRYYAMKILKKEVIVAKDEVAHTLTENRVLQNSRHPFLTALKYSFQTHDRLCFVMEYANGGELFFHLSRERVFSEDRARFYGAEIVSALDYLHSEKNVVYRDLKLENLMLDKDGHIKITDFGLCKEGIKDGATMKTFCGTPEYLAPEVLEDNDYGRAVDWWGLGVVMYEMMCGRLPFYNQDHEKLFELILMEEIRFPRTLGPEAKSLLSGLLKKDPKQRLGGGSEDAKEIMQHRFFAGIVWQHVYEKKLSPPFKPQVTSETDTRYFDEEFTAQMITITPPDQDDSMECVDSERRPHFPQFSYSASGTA
Ribosomal protein S6 kinase beta-1 (Homo sapiens), sequence (P23443 whole entry, looked up): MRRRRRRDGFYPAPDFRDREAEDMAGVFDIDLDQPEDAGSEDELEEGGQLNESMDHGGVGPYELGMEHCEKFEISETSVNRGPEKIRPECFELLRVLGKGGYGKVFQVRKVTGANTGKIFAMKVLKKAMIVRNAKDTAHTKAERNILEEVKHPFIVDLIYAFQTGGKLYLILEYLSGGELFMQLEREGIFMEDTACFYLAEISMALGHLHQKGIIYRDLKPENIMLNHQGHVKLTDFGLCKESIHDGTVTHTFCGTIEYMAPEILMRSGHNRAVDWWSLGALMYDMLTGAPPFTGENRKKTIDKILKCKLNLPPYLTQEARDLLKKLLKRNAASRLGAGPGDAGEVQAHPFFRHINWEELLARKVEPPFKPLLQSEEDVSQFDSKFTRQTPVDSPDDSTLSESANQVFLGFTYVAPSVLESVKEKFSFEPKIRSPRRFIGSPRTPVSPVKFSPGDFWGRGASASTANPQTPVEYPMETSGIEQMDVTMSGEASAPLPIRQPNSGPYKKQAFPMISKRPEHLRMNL

For `Nc1nc(NCCCN2CCOCC2)c2nc(-c3cccc(O)c3)c(-c3cccc(O)c3)nc2n1`, the IC50 in data set [1] is 51 µM.
As to `Nc1ccc2nc(-c3ccc(O)cc3)c(-c3ccc(O)cc3)nc2n1`, the outcome in [1] was inactive.
`Nc1nc(N)c2ncc(-c3cccc(O)c3)nc2n1`: the half-maximal inhibitory concentration (IC50) in data set [1] is 3 µM.
With `Nc1nc(N)c2nc(-c3ccc(O)c(O)c3)cnc2n1`, in [1], the half-maximal inhibitory concentration (IC50) was found to be 0.195 µM.
On to `Nc1ccc2nc(-c3ccc(O)c(O)c3)c(-c3ccc(O)c(O)c3)nc2n1`, for which, in [1], the outcome was inactive.
The same measure, in the same setting: in the case of `Nc1ccc2nc(-c3cccc(O)c3)c(-c3cccc(O)c3)nc2n1` it was “inactive”.
With `Nc1nc(N)c2ncc(-c3ccc(O)c(O)c3)nc2n1`, the IC50 in data set [1] was 5.9 µM.
Turning to `CCN(CC)CCOc1cccc(-c2nc3nc(N)nc(N)c3nc2-c2cccc(OCCN(CC)CC)c2)c1`, the result in data set [1] was inactive.
As for `Nc1nc(N)c2nc(-c3ccc(O)cc3)c(-c3ccc(O)cc3)nc2n1`, the IC50 in data set [1] came out at 2.7 µM.
On to `COc1cccc(-c2nc3nc(N)nc(N)c3nc2-c2cccc(OC)c2)c1`, for which, in [1], the IC50 was 12.6 µM.
Still for that read-out and setting: for `Oc1cccc(-c2nc3nc(O)nc(O)c3nc2-c2cccc(O)c2)c1` the value was 46 µM.
On the same count and under the same terms, in the case of `Nc1ncnc2nc(-c3cccc(O)c3)c(-c3cccc(O)c3)nc12` it was 4 µM; in that of `Nc1ccc2nc(-c3cccc(O)c3)c(-c3cccc(O)c3)nc2c1`, 17 µM.
Same read-out and setting: for `Oc1cccc(-c2nc3cncnc3nc2-c2cccc(O)c2)c1` the value was 9 µM.
For the molecule `Nc1ncnc2ncc(-c3ccc(O)c(O)c3)nc12`, the IC50 in data set [1] is 1.3 µM.
The same measure, in the same setting: for `Nc1nc(N)c2ncc(-c3ccc(O)cc3)nc2n1` the value was 4.7 µM.
Regarding `Nc1cncc2nc(-c3ccc(O)cc3)c(-c3ccc(O)cc3)nc12`, in data set [1], the outcome was inactive.
Consider `Nc1nc(N)c2nc(-c3cccc(O)c3)c(-c3cccc(O)c3)nc2n1` [TG100-115], for which the Vd in [2] was determined as 2.3 L/kg; in data set [12], 4.4 L/kg. Besides, the figures for the half-life in data set [3] and in [4] were 48 min and 24 min, respectively. Further, the Cmax in data set [5] worked out at 3330 ng/mL; in [15] it was 363 ng/mL. Besides, the Activity entry in data set [6] is “Dose-dependent effect”. Further, the results for the clearance in [7] and in data set [14] were 66 mL/min/kg and 71 mL/min/kg, respectively. Moreover, the result (in data set [8]; in [13]; in the data set with HUVEC) was Active. Moreover, the AUC(0-inf) turned out to be 1380 ng·h/mL in data set [9] and 124 ng·h/mL in [10]. For the same molecule, the figures for the C0 in [11] and in data set [16] were 7730 ng/mL and 713 ng/mL, respectively.
For `Nc1nc(N)c2nc(-c3ccccc3)c(-c3ccccc3)nc2n1`, in data set [1], the IC50 stood at 8.5 µM.
Consider `Nc1ncnc2nc(-c3ccc(O)c(O)c3)cnc12`, for which the half-inhibitory concentration (IC50) in [1] worked out at 5.1 µM.
Still for that read-out and setting: in the case of `Nc1nc(N)c2nc(-c3ccc(O)cc3)cnc2n1` it was 1.2 µM.
For the molecule `CCOP(=O)(OCC)Oc1cccc(-c2nc3nc(N)nc(N)c3nc2-c2cccc(OP(=O)(OCC)OCC)c2)c1`, the result in data set [1] was inactive.
`Oc1cccc(-c2nc3nc(NCCCN4CCOCC4)nc(NCCCN4CCOCC4)c3nc2-c2cccc(O)c2)c1`: in data set [1], the outcome was inactive.
Same read-out and setting: in the case of `Nc1cncc2nc(-c3cccc(O)c3)c(-c3cccc(O)c3)nc12` it was “inactive”.
For the molecule `Nc1ncnc2nc(-c3ccc(O)cc3)c(-c3ccc(O)cc3)nc12`, the IC50 in data set [1] came to 4 µM.
On the same count and under the same terms, for `Nc1nc(N)c2nc(-c3cccc(OCC(O)CO)c3)c(-c3cccc(OCC(O)CO)c3)nc2n1` (stereo unspecified) the value was 32.7 µM.

For orientation: IC50 means the point on the concentration scale where inhibition reaches its midpoint. By half-life is commonly meant the time needed for the level to fall by half in the phase considered. As usually defined, the Cmax is the maximum level reached in the sampled fluid or tissue. Usually clearance stands for the volume of plasma or blood freed of the substance per unit of time. Lower therefore signals inefficient removal. What is called AUC(0-inf) is the area under the concentration-time curve extrapolated to infinity. Low readings indicate low exposure, high ones high exposure.
